Measured values pooled from the literature.
Lines come from different studies, so protocols differ.
CHEK1: Serine/threonine-protein kinase Chk1 (CHEK1, Homo sapiens, UniProt O14757)
HDAC5: Histone deacetylase 5 (HDAC5, Homo sapiens, UniProt Q9UQL6)

| Compound | target | test | conditions | endpoint | result |
| --- | --- | --- | --- | --- | --- |
| Cc1noc(C)c1-c1ccc(-c2nc3cnccn3c2NC(C)(C)C)cc1 | Bromodomain and PHD finger-containing protein 3 (BRPF3, Homo sapiens, UniProt Q9ULD4) | cell-free assay, competition with immobilised ligand |  | Kd | 40000 nM |
| COc1cc(Nc2ncc3c(n2)-c2ccc(Cl)cc2C(c2c(F)cccc2OC)=NC3)ccc1C(=O)NCCOCCOCCNC(=O)COc1cccc2c1C(=O)N(C1CCC(=O)NC1=O)C2=O (centres unmarked) | Ferrochelatase, mitochondrial (FECH, Homo sapiens, UniProt P22830) | binding | lysate | Kd | 6430 nM |
| CC[C@@H](Oc1cccc(CN(CCCOc2ccc(OC)cc2)c2nc3ccccc3o2)c1)C(=O)O | Peroxisome proliferator-activated receptor gamma (PPARG, Homo sapiens, UniProt P37231) | binding, ITC |  | Kd | 9030 nM |
| CCCCCCCCCCCCCCCCC#CC(=O)O | DNA topoisomerase 1 (TOP1, Homo sapiens, UniProt P11387) | enzyme activity, inhibitor |  | EC50 | 20500 nM |
| Cc1cnc(-c2ccc(-c3ccc(NC(=O)Nc4c(F)cc(F)cc4F)cc3F)c3c2C(=O)NC3)[nH]1 | Discoidin domain-containing receptor 2 (DDR2, Homo sapiens, UniProt Q16832) | binding, competition with immobilised ligand |  | Kd | 3 nM |
| CC(=O)c1cc([N+](=O)[O-])c(Sc2cccc(Cl)c2Cl)s1 | Caspase-3 (CASP3, Homo sapiens, UniProt P42574) | enzyme activity, inhibitor |  | EC50 | > 50000 nM |
| CCn1cncc1Cn1c(CN2CCC(c3cccc(OCc4ccc(F)cc4F)n3)CC2)nc2ccc(C(=O)O)cc21 | Glucagon-like peptide 1 receptor (GLP1R, Homo sapiens, UniProt P43220, L260F) | cAMP, agonist, TR-FRET |  | EC50 | 0.09 nM |
| COc1cc(-c2cc3c(cc2C)C(=O)Nc2cc(CC(=O)Nc4ccc(N5CCOCC5)cc4)ccc2N3)ccc1[N+](=O)[O-] | CHEK1 | enzyme activity, inhibitor |  | IC50 | 64.4 nM |
| COc1ccc(-c2nsc(NC(=O)[C@@H]3C[C@H]3C)c2C)cc1 | Metabotropic glutamate receptor 5 (GRM5, Homo sapiens, UniProt P41594) | calcium signal, agonist |  | EC50 | > 25000 nM |
| O=C(O)c1ccc(-c2[nH]nc3c2Cc2cc(CNC4CCC(O)CC4)ccc2-3)o1 (centres unmarked) | CHEK1 | enzyme activity, inhibitor |  | IC50 | 1560 nM |
| C#Cc1cccc(Nc2ncnc3cc(OC)c(OCCCCCCC(=O)NO)cc23)c1 | HDAC5 | cell-free assay |  | Kd | > 30200 nM |
| Oc1ccc(-c2ccc(-c3[nH]nc4c3Cc3cc(O)ccc3-4)cc2)cc1 | CHEK1 | enzyme activity, inhibitor |  | IC50 | 5.9 nM |
| CCCCOc1nc(N)c2[nH]c(=O)n(CCN)c2n1 | Toll-like receptor 8 (TLR8, Homo sapiens, UniProt Q9NR97) | reporter gene, agonist |  | EC50 | 209000 nM |
| OCc1ccc2c(c1)-c1n[nH]c(-c3ccc(-c4ccc(O)cc4)cc3)c1C2 | CHEK1 | enzyme activity, inhibitor |  | IC50 | 4.4 nM |
| O=C(O)C1=CCCN(CCON=C(c2ccccc2)c2ccccc2)C1 | Sodium- and chloride-dependent GABA transporter 1 (Slc6a1, Rattus norvegicus, UniProt P23978) | ligand displacement, radioligand |  | IC50 | 390 nM |
| COc1cc(NC(=O)CCCCCCC(=O)O)c(Cl)cc1NC(=O)Nc1cnc(C#N)cn1 | CHEK1 | enzyme activity, inhibitor |  | IC50 | 57.9 nM |
| O=C(CCCCCCC(=O)Nc1ccc([C@H]2O[C@@H](CSc3nc(-c4ccccc4)c(-c4ccccc4)o3)C[C@@H](c3ccc(CO)cc3)O2)cc1)NO | HDAC5 | cell-free assay |  | Kd | > 30200 nM |
